Assay results from different studies.
Protocols differ between the studies behind these lines.

SMILES | tested on | assay | system | conditions | endpoint | result
COc1cc(C#CC(=O)C(C)C)ccc1O | Pseudomonas aeruginosa | microbial growth, absorbance | – | 10 µM, 24 h | activity vs control | 94%
CN(C)c1cc(NC(=O)Cc2ccccn2)c(O)c2c1C[C@H]1C[C@H]3[C@H](N(C)C)C(O)=C(C(N)=O)C(=O)[C@@]3(O)C(O)=C1C2=O | Mycobacteroides abscessus | microbial growth, resazurin | ATCC19977 | – | IC50 | 0.67 mg/L
C=C(F)C(=O)N1CCN(c2nc(OC[C@@H]3CCCN3C)nc3c2CCN(c2cccc4cccc(Cl)c24)C3)C[C@@H]1CC#N | MIA PaCa-2 | cell growth or viability, ATP luminescence | – | 3D culture | IC50 | 0.00251 µM
O=C(NO)c1ccc(CNc2nc3cccc(-c4ccc5c(c4)OCO5)n3n2)cc1 | T47D | cell growth or viability, SRB | – | – | GI50 | 0.43 µM
CN(C)c1cc(NC(=O)Cc2ccn(C)n2)c(O)c2c1C[C@H]1C[C@H]3[C@H](N(C)C)C(O)=C(C(N)=O)C(=O)[C@@]3(O)C(O)=C1C2=O | Mycobacteroides abscessus | microbial growth, resazurin | ATCC19977 | – | IC50 | 0.86 mg/L
O=C1CC[C@H](N2Cc3cc(N4CCN(CC5CCN(c6ccc([C@@H]7c8ccc(O)cc8CC[C@@H]7c7ccccc7)cc6)CC5)CC4)ccc3C2=O)C(=O)N1 | T47D | cell growth or viability, ATP luminescence | – | 5 days | GI50 | 0.0045 µM
CN(C)c1cc(NC(=O)CCc2cccnc2)c(O)c2c1C[C@H]1C[C@H]3[C@H](N(C)C)C(O)=C(C(N)=O)C(=O)[C@@]3(O)C(O)=C1C2=O | Mycobacteroides abscessus | microbial growth, resazurin | ATCC19977 | – | IC50 | 5.63 mg/L
COc1cc(C#CC(=O)c2cccc(Cl)c2)ccc1O | Pseudomonas aeruginosa | microbial growth, absorbance | – | 10 µM, 24 h | activity vs control | 102%
CN(C)c1cc(NC(=O)Cc2cccnc2)c(O)c2c1C[C@H]1C[C@H]3[C@H](N(C)C)C(O)=C(C(N)=O)C(=O)[C@@]3(O)C(O)=C1C2=O | Mycobacteroides abscessus | microbial growth, resazurin | ATCC19977 | – | IC50 | 1.29 mg/L
CCCCC[C@H](O)CC(=O)CCc1ccc(O)c(OC)c1 | Pseudomonas aeruginosa | microbial growth, absorbance | – | 10 µM, 24 h | activity vs control | 99%
C=CC(=O)NC1CCN(c2ncc3ncnc(Nc4ccc(Oc5ccc6c(c5)ncn6C)c(C)c4)c3n2)CC1 | ONS-76 | cell growth or viability | – | – | EC50 | 0.483 µM
COc1cc(C#CC(=O)c2ccccc2OC)ccc1O | Pseudomonas aeruginosa | microbial growth, absorbance | – | 10 µM, 24 h | activity vs control | 91%
O=C(O)CO/N=c1\cc2n(-c3ccc(Cl)cc3)c3ccccc3nc-2cc1Nc1ccc(Cl)cc1 | Mycobacteroides abscessus | microbial growth | – | clinical isolate | MIC | > 30 µM
CN(C)c1cc(NC(=O)Cc2cncnc2)c(O)c2c1C[C@H]1C[C@H]3[C@H](N(C)C)C(O)=C(C(N)=O)C(=O)[C@@]3(O)C(O)=C1C2=O | Mycobacteroides abscessus | microbial growth, resazurin | ATCC19977 | – | IC50 | 0.74 mg/L
C=CCO/N=c1\cc2n(-c3ccc(Cl)cc3)c3ccccc3nc-2cc1Nc1ccc(Cl)cc1 | Mycobacteroides abscessus | microbial growth | – | clinical isolate | MIC | > 30 µM
COc1ccccc1C(=O)C#Cc1ccc(F)c(F)c1 | Pseudomonas aeruginosa | microbial growth, absorbance | – | 100 µM, 24 h | activity vs control | 83%
CCOC(=O)CNC(=O)CO/N=c1\cc2n(-c3ccc(Cl)cc3)c3ccccc3nc-2cc1Nc1ccc(Cl)cc1 | Mycobacteroides abscessus | microbial growth | – | clinical isolate | MIC | > 30 µM
CN(C)c1cc(NC(=O)Cc2cscn2)c(O)c2c1C[C@H]1C[C@H]3[C@H](N(C)C)C(O)=C(C(N)=O)C(=O)[C@@]3(O)C(O)=C1C2=O | Mycobacteroides abscessus | microbial growth, resazurin | ATCC19977 | – | IC50 | 0.23 mg/L
O/N=c1\cc2n(-c3ccc(Cl)cc3)c3ccccc3nc-2cc1Nc1ccc(Cl)cc1 | Mycobacteroides abscessus | microbial growth | – | clinical isolate | MIC | > 30 µM
COc1ccc(C(=O)C#Cc2ccc(O)c(OC)c2)cc1 | Pseudomonas aeruginosa | microbial growth, absorbance | – | 10 µM, 24 h | activity vs control | 95%
CN(C)c1cc(NC(=O)Cc2ccncc2)c(O)c2c1C[C@H]1C[C@H]3[C@H](N(C)C)C(O)=C(C(N)=O)C(=O)[C@@]3(O)C(O)=C1C2=O | Mycobacteroides abscessus | microbial growth, resazurin | ATCC19977 | – | IC50 | 0.57 mg/L
CO/N=c1\cc2n(-c3ccc(Cl)cc3)c3ccccc3nc-2cc1Nc1ccc(Cl)cc1 | Mycobacteroides abscessus | microbial growth | – | clinical isolate | MIC | > 30 µM
